Assay results reported in article PMC11342405 (Bioorganic & medicinal chemistry, 2024).
“Also recorded” adds a separate entry of the source.

Key:
[1] = tested on: HEK-293 cells; assay: Anti-proliferative MTT assay, non-cancerous HEK-293 cells; assay type: cell-based; conditions: Homo sapiens, HEK293, 72 h, read-out: HEK-293 IC50
Procedure, shortened: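 HEK-293 cells grown in DMEM with 10% FBS and 1% penicillin/streptomycin, seeded at 2.5 x 10^4 cells/well and allowed 24 h before dosing. Compound (DMSO stock) given at increasing concentrations for 72 h at 37 °C, 5% CO2. MTT (5.4 mg/mL dye solution) was added for 3 h, formazan dissolved in DMSO, and absorbance read at 570 nm. Replicates 6-8; IC50 derived from concentration-response data.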

[2] = target: T1, gankyrin (Homo sapiens, UniProt O75832); assay: Circular dichroism of gankyrin; assay type: binding; conditions: 10 μM gankyrin, 1-100 μM compound, 25 °C
T1 sequence (O75832 1-226): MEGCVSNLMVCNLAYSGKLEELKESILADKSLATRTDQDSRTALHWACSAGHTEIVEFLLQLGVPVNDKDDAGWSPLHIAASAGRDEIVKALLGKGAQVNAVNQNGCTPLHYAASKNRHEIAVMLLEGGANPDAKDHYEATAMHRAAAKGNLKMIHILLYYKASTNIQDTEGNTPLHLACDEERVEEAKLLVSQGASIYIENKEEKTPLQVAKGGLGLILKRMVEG
Procedure, shortened: (§1)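 Recombinant His-tagged protein was expressed in E. coli LOBSTR BL21(DE3) (0.5 mM IPTG, 37 °C, 16 h) and Ni-affinity purified. The tag was removed with TEV, followed by a second HisTrap pass and gel filtration if needed. 10 μM protein in 25 mM Tris, 50 mM NaCl, pH 7.4, alone or with 1, 10 or 100 μM compound. Spectra 195–260 nm in a 1 mm quartz cuvette, six accumulations, 25 °C; α-helical content monitored; triplicate samples.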

[3] = target: T2, ANKRA2 (Homo sapiens, UniProt Q9H9E1); assay: Circular dichroism of ANKRA2; assay type: binding; conditions: 10 μM ANKRA2, 1-100 μM compound, 25 °C
T2 sequence (Q9H9E1 152-313 limits assumed): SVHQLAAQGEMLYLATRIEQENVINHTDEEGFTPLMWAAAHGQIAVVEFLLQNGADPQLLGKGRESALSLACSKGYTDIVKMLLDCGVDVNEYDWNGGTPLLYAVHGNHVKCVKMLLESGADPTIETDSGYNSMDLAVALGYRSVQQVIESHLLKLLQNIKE
Procedure, shortened: as §1

[4] = target: T1, gankyrin; assay: Cellular thermal shift assay; assay type: cell-based; conditions: HuH6 cells treated at anti-proliferative IC50 for 5 h, 50-65 °C
Procedure, shortened: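 HuH6 cells were exposed to test compound (0.25% DMSO final) or DMSO alone for 5 h, harvested, split into six aliquots and heated at 50, 53, 56, 59, 62 or 65 °C. Lysis was in RIPA with protease/phosphatase inhibitors, 60 min on ice. 15 μg protein was run on reducing SDS-PAGE, transferred to PVDF and probed for gankyrin, with β-actin as reference; HRP secondary and ECL detection.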

[5] = tested on: Rb, p53 and gankyrin levels in HuH6 cells; assay: Western blot analysis of TSP levels in HuH6 cells; assay type: cell-based; conditions: 48 h
Procedure, shortened: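 HuH6 cells in 10 cm dishes were exposed to varying compound concentrations (0.25% DMSO final) or DMSO only for 48 h. Cells were harvested in cold PBS and lysed in RIPA with protease/phosphatase inhibitors, 60 min on ice. 15 μg protein was resolved under reducing conditions, transferred to PVDF and probed for p53, Rb and gankyrin, with cyclophilin as reference; HRP secondaries, ECL detection. Run in duplicate.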

[6] = tested on: HuH6 cells; assay: Cell cycle analysis by flow cytometry in HuH6 cells; assay type: cell-based; conditions: 3.3 μM, 72 h, vs DMSO
Procedure, shortened: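 HuH6 cells in 10 cm dishes were exposed to test compound or vehicle (0.25% DMSO final) for 72 h. Cells were harvested in cold PBS, normalized, fixed in 70% ethanol at −20 °C overnight, then stained with PI/RNase for 30 min at 37 °C. DNA content was measured by flow cytometry. Mean ± SD, n = 3; one-way ANOVA, P < 0.05 significant.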

Row | gankyrin thermal stability (CETSA) [4] | Structure (SMILES) | IC50 [1] [µM] | effect on gankyrin secondary structure / 3D fold (CD spectra) [2] | effect on ANKRA2 secondary structure / 3D fold (CD spectra) [3] | Rb and p53 levels (western blot) [5] | gankyrin levels (western blot) [5] | number of cells in the G0-G1 phase [6] | number of cells in the S phase [6]
1 | – | COC(=O)c1ccc(C(=O)NCCCNC(=O)c2ccc(C(=O)OC)cc2)cc1 [Compound 10d, Dimethyl 4,4'-((propane-1,3-diylbis(azanediyl))bis(carbonyl))dibenzoate] | > 50 | reduction in secondary structure content; also recorded: significant loss of gankyrin structural integrity | no changes in secondary structure content; also recorded: no significant global structure change | – | – | – | –
2 | bind and thermally stabilize gankyrin | COC(=O)c1ccc(NC(=O)CCC(=O)Nc2ccc(C(=O)OC)cc2)cc1 [Compound 13d, Dimethyl 4,4'-(succinylbis(azanediyl))dibenzoate] | > 50 | decline in secondary structure content; also recorded: significant loss of gankyrin structural integrity | no alterations in secondary structure content; also recorded: no significant global structure change | increase in both Rb and p53 levels | relatively constant | significant increase | significant decrease
